The values below come from ChEMBL document CHEMBL1155830, “Asymmetric synthesis of 2,3-dihydro-2-arylquinazolin-4-ones: methodology and application to a potent fluorescent tubulin inhibitor with anticancer activity” (J Med Chem, 2008).

pIC50: −log10 of the molar value.

In one experiment the test system is MDA-MB-435. In words: Antiproliferative activity against human MDA-MB-435 cells after 72 hrs. The conditions noted are these: MDA-MB-435, 72 h. The class given is functional. A digest of the protocol:
(§1)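 HCT-116 cells were kept in McCoy's 5a with 1.5 mM L-glutamine and 5% FBS, and MDA-MB-435 cells in D-MEM with 1.5 mM L-glutamine and 5% FBS, both at 37 °C in humidified 5% CO2. Cells were seeded at 3200 per well, allowed to attach, and given vehicle or drug at 10 nM–3 µM (n = 8) for 72 h. Live cells were read by CellTiter 96 AQueous at 490 nm, and the 50% inhibitory value was taken from the dose–response curve.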

The next experiment deals with HCT-116. In words: Antiproliferative activity against human HCT116 cells after 72 hrs. The conditions noted are these: HCT-116, 72 h. Type of experiment: functional. The essentials:
as §1

Experiment [1] in a line: Inhibition of tubulin polymerization.
A short description of experiment [2]: Displacement of [3H]colchicine from tubulin at 5 uM.
Experiment [3] can be described thus: Displacement of [3H]colchicine from tubulin at 50 uM.

On to `CC(=O)O[C@H]1C(=O)[C@@]2(C)[C@H]([C@H](OC(=O)c3ccccc3)[C@]3(O)C[C@H](OC(=O)[C@H](O)[C@@H](NC(=O)c4ccccc4)c4ccccc4)C(C)=C1C3(C)C)[C@]1(OC(C)=O)CO[C@@H]1C[C@@H]2O` [PACLITAXEL], for which, in the experiment with MDA-MB-435, halving of growth (GI50) required 4 nM. In other words, the single-digit nanomolar range.
On to `Cc1ccccc1-c1ccc([C@H]2NC(=O)c3cc([N+](=O)[O-])ccc3N2)cc1`, for which the GI50 – broadly, the concentration at which growth is held to half of that of the control – in the experiment with MDA-MB-435 stood at 1100 nM; in the experiment with HCT-116 it was 930 nM. For the same compound, the pIC50 (commonly the negative decadic logarithm of the IC50, by convention in mol/L) in experiment [1] is 4.80. In addition, the inhibition (usually the change of the read-out against control, counted positive when it falls) in experiment [2] came to 2.1%; in experiment [3] it was 5.5%.
The like results for `Cc1ccccc1-c1ccc([C@@H]2NC(=O)c3cc([N+](=O)[O-])ccc3N2)cc1` were, in that order, 0.1 nM, 100 nM, 5.96, 28% and 66%.
In turn, `COc1ccc(/C=C\c2cc(OC)c(OC)c(OC)c2)cc1O` showed an inhibition in experiment [2] of 99%.
As for `Cc1ccccc1-c1ccc(C2NC(=O)c3cc([N+](=O)[O-])ccc3N2)cc1` (racemic), the GI50 was found to be 100 nM in the experiment on MDA-MB-435 and 300 nM in the experiment with HCT-116. In experiment [1], this compound showed a pIC50 of 5.77. The inhibition in experiment [2] amounted to 17%; in experiment [3], 51%.
